Data on 5 substances can be found in PMC3906126 (Biochemistry, 2013).

No end group written: not given here.

The target in one assay is WW2W domain of WWOX (Homo sapiens, UniProt Q9NZC7, Y85W). In words: ITC binding of ErbB4 PPXY peptides to WW2W. To be noted: for ΔH: Table 3, pH 7.0, 25°C, mean ± SD, at least three measurements. The method in brief:
(§1)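 His-tagged human WWOX constructs: WW1 (residues 16–50), WW1–WW2 tandem (16–91), and WW2 (57–91) carrying Y85W. Expressed in E. coli BL21*(DE3) and purified by Ni-NTA then SEC. 12-mer ErbB4 peptides (4 mM in syringe) injected 25× into 40–60 μM protein at 25 °C. Buffer: 50mM sodium phosphate, 100mM NaCl, 1mM EDTA, 5mM β-mercaptoethanol, pH 7.0. Buffer-titration heats subtracted. One-site fit with stoichiometry fixed at 1 gives Kd and ΔH. At least 3 repeats, SD.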

In assay [1] the target is T1, WW1–WW2 tandem module of WWOX (Homo sapiens, UniProt Q9NZC7).
T1 sequence (Q9NZC7 16-91): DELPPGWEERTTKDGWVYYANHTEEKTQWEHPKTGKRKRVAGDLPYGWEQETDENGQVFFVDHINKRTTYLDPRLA
As to the kind of experiment: ITC binding of ErbB4 PPXY peptides to WW1–WW2 tandem module of WWOX. The following applies: Table 4, pH 7.0, 25°C, mean ± SD, at least three measurements. The gist of the method:
as §1

The target of a further assay is T2, WW1 domain of WWOX (Homo sapiens, UniProt Q9NZC7).
T2 sequence (Q9NZC7 16-50 limits assumed): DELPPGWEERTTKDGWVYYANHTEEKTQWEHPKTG
As to the kind of experiment: ITC binding of ErbB4 PPXY peptides to WW1 domain of WWOX. The gist of the method:
as §1

In the next assay the test system is WW2 domain of WWOX. In words: ITC binding of WW1 domain of WWOX to WW2 domain and vice versa. On the set-up: species or system human.

WW2W domain of WWOX, sequence (Q9NZC7 57-91 Y85W limits assumed): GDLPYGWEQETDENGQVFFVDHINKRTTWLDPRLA

As for H-FNIPPPIYTSRA-OH [ErbB4_PY1], the ΔH at WW2W domain of WWOX is -4.74 ± 0.52 kcal/mol; in assay [1], -7.25 ± 0.88 kcal/mol. At WW1 domain of WWOX, the “affinity of binding to WW1 domain (in words)” value is recorded as “in the order of hundreds of micromolar”.

For the substance H-GHSPPPAYTPMS-OH [ErbB4_PY2], the ΔH on WW2W domain of WWOX is -8.08 ± 1.09 kcal/mol; in assay [1] it was -4.88 ± 0.28 kcal/mol. For the same substance, the “affinity of binding to WW1 domain (in words)” value at WW1 domain of WWOX is “in the order of hundreds of micromolar”.

Take H-TVLPPPPYRARN-OH [PY3_A+5]: on WW1 domain of WWOX (ΔH of mutant versus PY3_WT), the “enthalpy released relative to the PY3_WT peptide” value is listed as “more than −5 kcal/mol”.

On to H-TVLPPPPYRHRN-OH [ErbB4_PY3], for which the figures for the ΔH (at WW2W domain of WWOX; in assay [1]) were -4.15 ± 0.28 kcal/mol and -5.00 ± 0.30 kcal/mol, respectively. Besides, on WW2W domain of WWOX (Tables 1 and 3 compared), the “affinity for WW2W domain relative to binding of WW1 domain” value is “more than two-fold stronger”.

In the case of “WW1: WW1 domain (residues 16–50) of human WWOX, recombinant with N-terminal His-tag ({His‑tag}-DELPPGWEERTTKDGWVYYANHTEEKTQWEHPKTG)”, the “binding between the two WW domains” value in the assay on WW2 domain of WWOX is reported as “no observable binding”.
